The source of these data is ChEMBL document CHEMBL3085696, “Aurora isoform selectivity: design and synthesis of imidazo[4,5-b]pyridine derivatives as highly selective inhibitors of Aurora-A kinase in cells” (J Med Chem, 2013).

The structures appear in SMILES notation.

Data set [1] can be described thus: Metabolic stability in CD1 mouse liver microsomes at 10 uM after 30 mins. The class given is ADME, Microsome. The procedure, abridged:
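Compound at 10 μM incubated with male CD1 mouse liver microsomes (1 mg/mL protein) plus NADPH 1 mM, UDPGA 2.5 mM and MgCl2 3 mM in 10 mM PBS at 37 °C, for 0 and 30 min. Controls omit cofactors. Percent remaining measured by LC/MS.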
On the technique in general: Microsomes from liver hold many membrane-bound enzymes, among them those of drug oxidation.

The target in data set [2] is T1, Aurora kinase A (Homo sapiens, UniProt O14965).
T1 sequence (O14965 whole entry): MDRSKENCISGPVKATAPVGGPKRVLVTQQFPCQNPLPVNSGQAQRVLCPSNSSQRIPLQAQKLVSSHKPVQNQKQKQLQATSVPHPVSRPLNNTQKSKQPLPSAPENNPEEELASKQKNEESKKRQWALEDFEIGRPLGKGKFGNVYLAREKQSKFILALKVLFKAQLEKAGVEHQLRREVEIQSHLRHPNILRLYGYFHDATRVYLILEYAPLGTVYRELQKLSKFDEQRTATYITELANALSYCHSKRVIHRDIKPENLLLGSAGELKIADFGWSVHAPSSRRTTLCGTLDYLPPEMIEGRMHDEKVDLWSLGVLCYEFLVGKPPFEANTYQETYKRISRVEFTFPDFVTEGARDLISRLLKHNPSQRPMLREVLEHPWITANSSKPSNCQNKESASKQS
As to the kind of experiment: Inhibition of autophosphorylation of N-terminal Myc tagged aurora-A at T288 in human HeLa cells after 2 hrs. The class given is cell-based. Put shortly:
(§1)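 Cells transfected with Myc-tagged Aurora-A (wild type or T217E, L215R, R220K mutants) and treated with inhibitor concentrations for 2 h. Lysed in LDS buffer; SDS-type PAGE and western blot. Blots probed for P-T288 (Aurora-A autophosphorylation) and phospho-histone H3 S10 (Aurora-B substrate). Blots quantified; IC50 derived; ratio taken as H3 IC50 over T288 IC50.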

The nature of data set [3]: Metabolic stability in human liver microsomes at 10 uM after 30 mins. The class given is ADME. Put shortly: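 Mixed-gender pooled human liver microsomes (1 mg/mL) incubated with compound at 10 μM plus NADPH 1 mM, UDPGA 2.5 mM and MgCl2 3 mM in 10 mM PBS at 37 °C, for 0 and 30 min. Cofactor-free controls included. Percent remaining measured by LC/MS.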
Data set [4] addresses Aurora kinase A (Homo sapiens, UniProt O14965, T217E). Put plainly: Inhibition of autophosphorylation of aurora-A T217E mutant at T288 in human HCT116 cells after 2 hrs. The class given is cell-based, HCT-116. Put shortly:
(§2)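 Cells transfected with N-terminal Myc-tagged Aurora-A (wild type or T217E, L215R or R220K mutant, made by Quikchange mutagenesis), then exposed to a range of inhibitor concentrations for 2 h. Lysed in LDS sample buffer, sonicated, boiled, run on LDS-PAGE and blotted to nitrocellulose. Probed with anti-P-T288 (Aurora-A autophosphorylation) and anti-P-histone H3 S10 (Aurora-B substrate) antibodies. Blots quantified and IC50 fitted.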

Data set [5] addresses T1, Aurora kinase A. As to the kind of experiment: Inhibition of autophosphorylation of N-terminal Myc tagged aurora-A at T288 in human HCT116 cells after 2 hrs. The class given is cell-based, HCT-116. Put shortly:
as §1

The target in data set [6] is Glycogen synthase kinase-3 beta (Homo sapiens) (UniProt P49841). As to conditions: 1 uM.
Another data set relates to HeLa. Put plainly: Selectivity ratio of IC50 for aurora-B-mediated histone H3 phosphorylation at S10 in human HeLa cells to IC50 for autophosphorylation of N-terminal Myc tagged aurora-A at T288 in human HeLa cells. The class given is cell-based. The procedure, abridged: as §1
The target of data set [7] is T2, Receptor-type tyrosine-protein kinase FLT3 (Homo sapiens, UniProt P36888).
T2 sequence (P36888 whole entry): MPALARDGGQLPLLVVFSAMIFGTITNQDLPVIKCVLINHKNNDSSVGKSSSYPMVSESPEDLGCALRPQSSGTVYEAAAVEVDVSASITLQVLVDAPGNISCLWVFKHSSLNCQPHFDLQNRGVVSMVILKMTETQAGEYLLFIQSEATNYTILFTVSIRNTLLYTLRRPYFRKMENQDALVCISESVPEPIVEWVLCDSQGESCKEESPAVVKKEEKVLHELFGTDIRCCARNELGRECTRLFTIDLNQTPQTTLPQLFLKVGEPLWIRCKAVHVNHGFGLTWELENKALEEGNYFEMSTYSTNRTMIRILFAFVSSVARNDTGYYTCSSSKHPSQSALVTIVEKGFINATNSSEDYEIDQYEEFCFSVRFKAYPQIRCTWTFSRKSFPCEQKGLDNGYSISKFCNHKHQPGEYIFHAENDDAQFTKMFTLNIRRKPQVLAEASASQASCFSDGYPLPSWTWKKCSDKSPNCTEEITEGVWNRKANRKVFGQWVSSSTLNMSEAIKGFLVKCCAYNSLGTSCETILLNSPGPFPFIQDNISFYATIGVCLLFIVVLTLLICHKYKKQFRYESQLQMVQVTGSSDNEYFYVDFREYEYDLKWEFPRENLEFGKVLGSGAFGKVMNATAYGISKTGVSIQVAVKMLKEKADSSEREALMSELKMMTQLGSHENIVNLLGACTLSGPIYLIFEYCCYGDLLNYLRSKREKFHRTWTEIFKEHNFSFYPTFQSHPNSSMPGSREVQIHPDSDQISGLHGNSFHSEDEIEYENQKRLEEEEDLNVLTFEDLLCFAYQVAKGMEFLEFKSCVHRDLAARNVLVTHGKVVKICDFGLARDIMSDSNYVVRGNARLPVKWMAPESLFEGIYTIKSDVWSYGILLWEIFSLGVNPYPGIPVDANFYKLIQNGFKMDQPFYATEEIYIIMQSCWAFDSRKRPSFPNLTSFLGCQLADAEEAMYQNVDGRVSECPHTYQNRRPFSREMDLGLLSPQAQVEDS
Put plainly: Inhibition of FLT3 (unknown origin) at 1 uM. The procedure, abridged: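 Single-concentration (1 μM) profiling within a 110-kinase selectivity panel; activity expressed as percent inhibition of each kinase.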

Data set [8] in a line: Antiproliferative activity against human MV411 cells. The class given is functional. As to conditions: MV4-11.
In data set [9] the target is Vascular endothelial growth factor receptor 1 (Homo sapiens) (UniProt P17948). As to the kind of experiment: Inhibition of VEGFR1 (unknown origin) at 1 uM. The procedure, abridged: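 110-kinase panel profiling, compounds tested at 1 μM, read as percent inhibition.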
Another data set deals with Mus musculus. Put plainly: Oral bioavailability in Balb/C mouse at 5 mg/kg. The class given is ADME, organism-based. As to conditions: in vivo. The procedure, abridged:
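Female Balb/C mice given 5 mg/kg po or iv in 10% DMSO/5% Tween 20 in saline. Terminal cardiac-puncture plasma taken at 5, 15, 30 min and 1, 2, 4, 6, 24 h. Methanol precipitation with olomoucine internal standard. Analysis by LC/MS (ESI+ MRM).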

Data set [10] has as its target T1, Aurora kinase A. Put plainly: Inhibition of autophosphorylation of N-terminal Myc tagged wild type aurora-A at T288 in human HCT116 cells after 2 hrs. The class given is cell-based, HCT-116. The procedure, abridged:
as §2

In data set [11] the target is Aurora kinase A (Homo sapiens, UniProt O14965, R220K). Put plainly: Inhibition of autophosphorylation of aurora-A R220K mutant at T288 in human HCT116 cells after 2 hrs. The class given is cell-based, HCT-116. Put shortly: as §2
The target of the next data set is Aurora kinase B (Homo sapiens, UniProt Q96GD4). As to the kind of experiment: Inhibition of N-terminal Myc tagged aurora-B-mediated histone H3 phosphorylation at S10 in human HCT116 cells after 2 hrs. The class given is cell-based, HCT-116. Put shortly: as §2
Aurora kinase B, sequence (Q96GD4 whole entry): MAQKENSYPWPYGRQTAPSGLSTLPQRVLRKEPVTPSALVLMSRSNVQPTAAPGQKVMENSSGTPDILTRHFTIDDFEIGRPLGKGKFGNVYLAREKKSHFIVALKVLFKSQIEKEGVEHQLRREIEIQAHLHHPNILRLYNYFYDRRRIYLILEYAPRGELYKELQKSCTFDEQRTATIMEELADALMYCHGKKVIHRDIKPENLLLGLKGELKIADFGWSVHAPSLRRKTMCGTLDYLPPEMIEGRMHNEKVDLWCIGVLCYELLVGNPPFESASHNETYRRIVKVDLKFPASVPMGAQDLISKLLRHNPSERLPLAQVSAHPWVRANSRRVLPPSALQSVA

Aurora kinase A (Homo sapiens, UniProt O14965, T217E), sequence (O14965 whole entry I57V/T217E): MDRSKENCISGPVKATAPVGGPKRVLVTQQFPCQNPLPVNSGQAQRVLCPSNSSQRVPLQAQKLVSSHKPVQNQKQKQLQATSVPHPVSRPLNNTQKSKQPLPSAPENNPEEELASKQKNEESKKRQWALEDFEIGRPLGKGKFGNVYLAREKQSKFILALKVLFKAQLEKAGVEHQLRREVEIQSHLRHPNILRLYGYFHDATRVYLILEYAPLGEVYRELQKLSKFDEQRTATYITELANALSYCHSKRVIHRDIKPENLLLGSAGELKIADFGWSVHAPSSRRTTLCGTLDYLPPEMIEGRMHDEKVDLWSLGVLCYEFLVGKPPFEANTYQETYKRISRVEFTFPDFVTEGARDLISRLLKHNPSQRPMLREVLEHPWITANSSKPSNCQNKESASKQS
Aurora kinase A (Homo sapiens, UniProt O14965, R220K), sequence (O14965 whole entry I57V/R220K): as the sequence (O14965 whole entry I57V/T217E) above, with E217T, R220K counted along it
Vascular endothelial growth factor receptor 1 (Homo sapiens), sequence (P17948 whole entry): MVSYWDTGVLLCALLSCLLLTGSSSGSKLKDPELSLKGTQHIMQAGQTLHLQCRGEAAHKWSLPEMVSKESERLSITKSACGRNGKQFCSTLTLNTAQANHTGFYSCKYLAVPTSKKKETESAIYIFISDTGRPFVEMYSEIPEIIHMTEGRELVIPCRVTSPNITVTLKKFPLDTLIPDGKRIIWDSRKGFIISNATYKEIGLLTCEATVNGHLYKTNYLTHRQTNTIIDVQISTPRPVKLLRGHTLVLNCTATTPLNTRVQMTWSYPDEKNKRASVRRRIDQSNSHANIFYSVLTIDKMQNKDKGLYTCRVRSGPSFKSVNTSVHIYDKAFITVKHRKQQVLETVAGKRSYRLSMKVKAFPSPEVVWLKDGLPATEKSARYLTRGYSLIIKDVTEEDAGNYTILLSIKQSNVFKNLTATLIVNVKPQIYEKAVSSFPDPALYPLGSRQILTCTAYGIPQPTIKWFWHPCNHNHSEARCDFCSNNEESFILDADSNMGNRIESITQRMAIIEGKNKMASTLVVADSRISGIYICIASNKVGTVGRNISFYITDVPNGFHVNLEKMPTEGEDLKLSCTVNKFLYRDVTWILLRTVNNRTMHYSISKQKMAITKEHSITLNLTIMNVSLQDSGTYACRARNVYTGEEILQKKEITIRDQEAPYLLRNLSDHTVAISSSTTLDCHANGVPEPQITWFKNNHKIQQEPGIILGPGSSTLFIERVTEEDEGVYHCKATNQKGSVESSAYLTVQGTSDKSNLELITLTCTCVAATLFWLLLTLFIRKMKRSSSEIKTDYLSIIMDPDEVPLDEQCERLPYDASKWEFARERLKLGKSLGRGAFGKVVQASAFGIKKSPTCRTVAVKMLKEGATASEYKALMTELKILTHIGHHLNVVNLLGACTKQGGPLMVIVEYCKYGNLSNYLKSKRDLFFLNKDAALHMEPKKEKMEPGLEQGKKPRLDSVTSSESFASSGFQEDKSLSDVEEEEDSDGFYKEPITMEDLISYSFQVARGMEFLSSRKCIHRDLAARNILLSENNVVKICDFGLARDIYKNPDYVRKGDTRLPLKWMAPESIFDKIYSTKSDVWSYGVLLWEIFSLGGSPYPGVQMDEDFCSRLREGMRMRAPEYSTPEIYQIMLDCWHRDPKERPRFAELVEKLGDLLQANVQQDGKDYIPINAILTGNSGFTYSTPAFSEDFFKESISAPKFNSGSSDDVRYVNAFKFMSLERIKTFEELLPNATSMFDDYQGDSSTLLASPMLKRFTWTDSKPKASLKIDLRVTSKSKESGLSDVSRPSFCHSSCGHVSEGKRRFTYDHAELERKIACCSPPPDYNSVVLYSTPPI
Glycogen synthase kinase-3 beta (Homo sapiens), sequence (P49841 whole entry, looked up): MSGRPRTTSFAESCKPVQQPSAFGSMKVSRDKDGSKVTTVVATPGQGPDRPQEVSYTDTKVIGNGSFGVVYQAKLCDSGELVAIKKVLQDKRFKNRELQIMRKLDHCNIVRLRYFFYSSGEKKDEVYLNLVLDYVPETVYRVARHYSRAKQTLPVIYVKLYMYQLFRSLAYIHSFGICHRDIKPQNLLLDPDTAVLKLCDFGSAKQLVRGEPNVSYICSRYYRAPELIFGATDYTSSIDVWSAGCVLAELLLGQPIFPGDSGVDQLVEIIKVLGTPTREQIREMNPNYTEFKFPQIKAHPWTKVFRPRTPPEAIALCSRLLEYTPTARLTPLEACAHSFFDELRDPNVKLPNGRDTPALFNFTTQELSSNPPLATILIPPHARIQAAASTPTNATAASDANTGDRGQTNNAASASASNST

Turning to `Cc1nn(C)cc1-c1nc2c(Oc3ccc(C(=O)Nc4ccccc4)cc3)c(Cl)cnc2[nH]1`, the metabolized at 0.5 h, 10 µM in [1] turned out to be 22%; in data set [3], 9%. Moreover, the IC50 is 160 nM against Aurora kinase A [2]; 960 nM against Aurora kinase A [4]; 65 nM at Aurora kinase A [5]; 162 nM in data set [7]; 29 nM against Aurora kinase A [10]; 27 nM against Aurora kinase A [11]. Further, at Aurora kinase B, the IC50 was 24600 nM. Besides, the inhibition in data set [6] and in [9] was greater than 80% each time. The Ratio IC50 with HeLa turned out to be 480. In addition, growth in [8] was halved (GI50) at 299 nM. Besides, the F with Mus musculus is recorded as 100%.

In general, IC50 refers to the concentration that inhibits the measured activity by half. Low readings indicate greater potency, high ones weaker potency. By inhibition is commonly meant the drop in the measured response relative to a control, in per cent. Lower therefore signals a response near the control. As usually defined, the GI50 is the concentration that inhibits growth by half. A lower GI50 goes with more potent growth inhibition.
